Data on 13 compounds can be found in ChEMBL document CHEMBL4732041, “Sulfonium-based liposome-encapsulated antibiotics deliver a synergistic antibacterial activity” (RSC Med Chem, 2021).

Structures are written as SMILES. In brackets after ≈: the same amount, converted by molar mass. Several values for one entry are separate records, joined by “and”; a condition that tells them apart may be missing. Equal entries are not always repeated. Activity calls are given as the source filed them. The calls are words filed in the database; no cut-off is given here.

Data set [1] relates to Staphylococcus aureus. Kind of data set: Antibacterial activity against methicillin resistant Staphylococcus aureus incubated for 14 to 16 hrs by micro broth dilution method. It is filed as functional. Conditions: time 14-16 hrs. The method, boiled down: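 MRSA grown in BHI broth at 37 °C with shaking to mid-log phase, harvested, PBS-washed and resuspended in PBS; 10^6 CFU mL−1 incubated with serially varied compound concentrations at 37 °C for 14–16 h; OD600 read. MIC is the lowest concentration with no visible growth or OD near the bacteria-free control; repeated thrice.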

For data set [2], the system named is Pseudomonas aeruginosa. Description: Antibacterial activity against Pseudomonas aeruginosa MTCC 2488 incubated for 14 to 16 hrs by micro broth dilution method. The class given is functional. The note with it: time 14-16 hrs. The method, boiled down: (§1)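 Broth microdilution. E. coli and P. aeruginosa grown in LB, S. aureus in BHI, to mid-log phase at 37 °C with shaking. Cells washed and resuspended in PBS, then exposed to graded compound concentrations at 10^6 CFU/mL at 37 °C for 14–16 h. OD600 read. MIC is the lowest concentration with no visible growth or OD close to the bacteria-free control. Repeated thrice at the MIC.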

The test system of data set [3] is Staphylococcus aureus. Kind of data set: Antibacterial activity against Staphylococcus aureus MTCC 96 incubated for 14 to 16 hrs by micro broth dilution method. The class given is functional. The note with it: time 14-16 hrs. Summed up: as §1
Data set [4] deals with Escherichia coli. Kind of data set: Antibacterial activity against Escherichia coli MTCC 1687 incubated for 14 to 16 hrs by micro broth dilution method. It is filed as functional. Conditions: time 14-16 hrs. The method, boiled down:
as §1

Data set [5] concerns Pseudomonas aeruginosa. Description: Antibacterial activity against Pseudomonas aeruginosa after 24 hrs by microdilution method. It is filed as functional.
Data set [6] is described as follows: Hemolytic activity against human erythrocytes incubated for 1 hr by UV-vis spectroscopic method. The class given is ADME, cell-based, Erythrocyte. The method, boiled down:
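Erythrocytes from fresh human blood spun at 1500 rpm for 10 min, PBS-washed, made to 5% haematocrit. Serial compound dilutions incubated with the cells for 1 h at 37 °C. Buffer served as negative control and 0.5% Triton X-100 as positive control. After centrifugation, supernatant absorbance read at 410 nm and % haemolysis computed against both controls.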

In data set [7] the test system is Pseudomonas aeruginosa. Description: Bactericidal activity against Pseudomonas aeruginosa MTCC 2488 incubated for 24 hrs by micro broth dilution method. It is filed as functional.
Data set [8] deals with Escherichia coli. Kind of data set: Bactericidal activity against Escherichia coli MTCC 1687 incubated for 24 hrs by micro broth dilution method. It is filed as functional.
For data set [9], the system named is Staphylococcus aureus. Description: Bactericidal activity against Staphylococcus aureus MTCC 96 […] by micro broth dilution method. The class given is functional.
Data set [10] relates to HaCaT. Description: Cytotoxicity against human HaCaT cells up to 100 uM after 24 hrs by MTT assay. It is filed as cell-based.
The subject of data set [11] is Staphylococcus aureus. Description: Bactericidal activity against methicillin resistant Staphylococcus aureus […] by micro broth dilution method. It is filed as functional.
Data set [12] is described as follows: Solubility of compound in PBS at pH 7.4. The class given is physicochemical. Conditions: buffer.
In data set [13] the test system is Escherichia coli. Kind of data set: Synergistic antibacterial activity against Escherichia coli assessed as amoxicillin MIC encapsulated by compound. The class given is functional. The method, boiled down: (§2)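 Antibiotic-loaded liposomes (film hydrated with tetracycline or amoxicillin in PBS, freeze–thaw, vortexing, unloaded drug removed by centrifugation) tested by the same broth microdilution protocol: mid-log cells in PBS at 10^6 CFU/mL, 37 °C, 14–16 h, OD600.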

Data set [14] relates to HaCaT. Kind of data set: Cytotoxicity against human HaCaT cells after 24 hrs by MTT assay. The class given is cell-based.
Data set [15] relates to Staphylococcus aureus. Kind of data set: Synergistic antibacterial activity against Staphylococcus aureus assessed as amoxicillin MIC encapsulated by compound. It is filed as functional. The method, boiled down: as §2
For data set [16], the system named is Escherichia coli. Kind of data set: Synergistic antibacterial activity against Escherichia coli assessed as tetracyclin MIC encapsulated by compound. It is filed as functional. The method, boiled down: as §2
Data set [17] relates to Staphylococcus aureus. Description: Synergistic antibacterial activity against Staphylococcus aureus assessed as tetracyclin MIC encapsulated by compound. The class given is functional. The method, boiled down:
as §2

Data set [18] in a line: Drug release in PBS at pH 7.4 assessed as tetracyclin release incubated for 60 hours by fluorometric method. The note with it: buffer, pH 7.4, 60 h.
Data set [19] can be described thus: Therapeutic index, ratio of IC50 for human HaCaT to MIC for Staphylococcus aureus. The class given is toxicity. Conditions: HaCaT cells.
A short description of data set [20]: Aggregation property of compound assessed as spherical aggregates size by dynamic light scattering analysis. The class given is physicochemical. The method, boiled down:
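Chloroform stock dried to a film by rotary evaporation, hydrated overnight at 50 °C in PBS (137 mM NaCl, 2.7 mM KCl, 8 mM Na2HPO4, 2 mM KH2PO4, pH 7.4), then vortexed and intermittently sonicated to unilamellar vesicles. Hydrodynamic diameter and zeta potential measured by DLS at 25 °C in buffers of different pH.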

Data set [21] relates to Staphylococcus aureus. Kind of data set: Bactericidal activity against Staphylococcus aureus assessed as membrane damage incubated for 5 hrs by cFDA-SE dye based fluorescence microscopic analysis. The class given is functional, organism-based. Summed up:
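S. aureus cultured and harvested, then exposed to compound (buffer-only control) for 5 h. Cells washed and diluted to 10^6 CFU/mL, stained separately with 30 μM PI or 10 μM cFDA-SE for 30 min, and viewed by fluorescence microscopy.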

Data set [22] has as its system Cell membrane. Description: Induction of membrane depolarization in Staphylococcus aureus MTCC 96 assessed as increase in fluorescence intensity at 0 to 4 uM by DiSC3-5 dye based fluorescence assay. The class given is subcellular. The note with it: dose 0-4 µM. Summed up:
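Mid-log S. aureus MTCC 96 resuspended in 10 mM HEPES with 50 mM glucose and loaded with 0.4 μM (final) DiSC3(5) for 1 h. KCl added to 100 mM, 10 min wait, then compound at 0, 2 or 4 μM or 30 μM valinomycin as positive control. Fluorescence recorded at excitation 620 nm, emission 650 nm.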

In data set [23] the test system is Staphylococcus aureus. Description: Bactericidal activity against Staphylococcus aureus MTCC 96 assessed as fragmented cell morphology incubated for 5 hrs by FESEM analysis. The class given is functional, organism-based. Summed up: (§3)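 S. aureus MTCC 96 and E. coli MTCC 1687 harvested by centrifugation (5000 rpm, 5 min) and washed. Exposed to compound for 5 h alongside untreated control. Cells washed with water, drop-cast on foil, air-dried, mounted on carbon tape, gold double-coated, and imaged by FESEM.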

The test system of data set [24] is Escherichia coli. Description: Bactericidal activity against Escherichia coli MTCC 1687 assessed as fragmented cell morphology incubated for 5 hrs by FESEM analysis. It is filed as functional, organism-based. Summed up:
as §3

The subject of data set [25] is Staphylococcus aureus. Description: Antibiofilm activity against Staphylococcus aureus MTCC 96 assessed as inhibition of biofilm formation incubated for overnight by crystal violet staining assay. It is filed as functional, organism-based. The note with it: dose 6.25-100 µM. Summed up:
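S. aureus MTCC 96 grown and exposed to compound as in the MIC assay, then incubated overnight. Planktonic cells removed, wells rinsed with PBS and air-dried. Stained with 1% (v/v) crystal violet for 20 min, dried, dye taken up in 95% ethanol, and absorbance read at 590 nm.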

The nature of data set [26]: Drug release in PBS at pH 7.4 assessed as amoxicillin release incubated for 60 hours by fluorometric method. Conditions: buffer, pH 7.4, 60 h.
Data set [27] in a line: Therapeutic index, ratio of IC50 for human HaCaT to MIC for Escherichia coli. It is filed as toxicity. The note with it: HaCaT cells, read-out: TI.
Data set [28] concerns Cell membrane. Description: Disruption of bacterial cell membrane in Staphylococcus aureus MTCC 96 assessed as increase in PI uptake by measuring increase in fluorescence intensity by PI dye based spectrofluorometric analysis. The note with it: time 1-3 hrs, TDE = time-dependent effect. The class given is subcellular. Summed up: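 S. aureus MTCC 96 grown overnight and diluted in medium to 10^6 CFU/mL. Compound added, then incubated at 37 °C, 180 rpm. Samples taken at 1, 2 and 3 h, washed in PBS, stained with 30 μM PI for 30 min, washed again. Fluorescence read at excitation 535 nm, emission 617 nm.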

Data set [29] can be described thus: Aggregation property of the compound in aqueous medium assessed as formation of spherical aggregates by FE-TEM analysis. It is filed as physicochemical. Conditions: buffer. The method, boiled down:
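Lipid aggregates prepared in PBS pH 7.4 by film hydration, not extruded, then diluted to half concentration. Applied to carbon-coated copper grid for 1 min, uranyl acetate stain, excess wicked off. Grid dried overnight at 30 °C and imaged by TEM at 200 kV.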

For the compound `CCSCc1cc(CSCC)cc(C[n+]2ccccc2)c1`, the MIC in [1], in data set [2], in [3] and in data set [4] was over 100 µM each time.

For `CCCCCCCCCCCCC[N+](C)(C)Cc1ccccc1.[Cl-]` [BENZALKONIUM CHLORIDE], in data set [5], inhibition of growth (MIC) required 32 µg/mL.

`CCCCCCCCCCCC[S+](C)Cc1cc(Cn2cc(CS(=O)(=O)O)nn2)cc(C[S+](C)CCCCCCCCCCCC)c1.F[B-](F)(F)F.F[B-](F)(F)F` (stereo unspecified): the MIC in data set [1] stood at 25 µM; in data set [2] it was 25 µM; in data set [3], 10 µM; in data set [4], 12 µM. In addition, the HC50 at 1 h in data set [6] was found to be 35 µM. In addition, the MBC in data set [7] is 50 µM; in data set [8] it was 20 µM; in data set [9] it was 12.5 µM; in data set [11], over 100 µM. In addition, the Activity entry in [10] is reported as “Non-Toxic”.

For `CC[S+](C)Cc1cc(C[n+]2ccccc2)cc(C[S+](C)CC)c1.F[B-](F)(F)F.F[B-](F)(F)F.F[B-](F)(F)F` (stereo unspecified), the MIC in data set [1], in data set [2], in [3] and in [4] was over 100 µM in each case. For the same compound, in data set [12], the solubility result is given as “Soluble”.

For the compound `CCCCCCCCN=c1ccn(CCCCCCCCCCn2ccc(=NCCCCCCCC)cc2)cc1.Cl.Cl` [OCTENIDINE HYDROCHLORIDE], the MIC in data set [5] is 6.25 µM and 3.9 µg/mL.

Consider `CC1(C)S[C@@H]2[C@H](NC(=O)[C@H](N)c3ccc(O)cc3)C(=O)N2[C@H]1C(=O)O` [AMOXICILLIN], for which the MIC in data set [1] was over 50 µM; in data set [2], 4.3 µM (≈ 1.57 µg/mL); in [13], 1.7 µM; in data set [3] it was 6.8 µM (≈ 2.48 µg/mL); in data set [15], 1.2 µM; in data set [4] it was 11 µM (≈ 4.02 µg/mL). The IC50 in data set [14] was 29.4 µM.

In the case of `Oc1cc(Cl)ccc1Oc1ccc(Cl)cc1Cl` [TRICLOSAN], in data set [5], the MIC was over 512 µg/mL.

For `CCCCCCCCCCCCSCc1cc(CSCCCCCCCCCCCC)cc(Cn2cc(CS(=O)(=O)O)nn2)c1`, the MIC in data set [1], in data set [2], in data set [3] and in data set [4] was over 100 µM throughout.

`CCCCCCCCCCCCSCc1cc(CSCCCCCCCCCCCC)cc(C[n+]2ccccc2)c1`: the MIC in data set [1], in data set [2], in [3] and in data set [4] was over 100 µM each time.

Consider `N=C(NCCCCCCNC(=N)NC(=N)Nc1ccc(Cl)cc1)NC(=N)Nc1ccc(Cl)cc1.O=C(O)[C@H](O)[C@@H](O)[C@H](O)[C@H](O)CO`, for which the MIC in [5] was 15.6 µg/mL and 30.9 µM.

Take `CCCCCCCCCCCCSCc1cc(CN=[N+]=[N-])cc(CSCCCCCCCCCCCC)c1`: the MIC in data set [1], in data set [2], in data set [3] and in data set [4] was over 100 µM throughout.

Regarding `CN(C)[C@@H]1C(O)=C(C(N)=O)C(=O)[C@@]2(O)C(O)=C3C(=O)c4c(O)cccc4[C@@](C)(O)[C@H]3C[C@@H]12` [TETRACYCLINE], the MIC is over 100 µM in data set [1]; 14 µM (≈ 6.22 µg/mL) in [2]; 2 µM in data set [16]; 0.7 µM in data set [17]; 4.2 µM (≈ 1.87 µg/mL) in data set [3]; 8.5 µM (≈ 3.78 µg/mL) in [4]. Moreover, the IC50 in data set [14] came out at 8 µM.

With `CCCCCCCCCCCC[S+](C)Cc1cc(C[n+]2ccccc2)cc(C[S+](C)CCCCCCCCCCCC)c1.F[B-](F)(F)F.F[B-](F)(F)F.F[B-](F)(F)F` (stereo unspecified), the MIC in [1] was 6.3 µM; in data set [2], 12 µM; in [3], 6.3 µM; in data set [4], 7.5 µM. Besides, the Activity is 40% in data set [18]; 270 nm in [20]; “Dose-dependent effect” in [25]; 60% in data set [26]; “Tde” in data set [28]; “Active” in data set [29]. Besides, the selectivity ratio in data set [19] was found to be 4.3; in [27], 3.6. Also, the outcome in data set [21], in data set [22], in data set [23] and in data set [24] was Active. For the same compound, the 50% haemolytic concentration (HC50) at 1 h in data set [6] stood at 29 µM. In addition, the MBC in [7] came out at 24 µM; in [8], 10 µM; in data set [9], 12.5 µM; in data set [11], 12.5 µM. This compound gave an IC50 in data set [14] of 27 µM.
